Test results published in ChEMBL document CHEMBL1129598, “Design, synthesis, and in vitro evaluation of cyclic nitrones as free radical traps for the treatment of stroke” (J Med Chem, 1996).

Assays:
[1] = In vitro inhibition of oxidation of soybean phosphatidylcholine liposomes using lipid peroxidation assay.; type: functional, Glycine max
Procedure, shortened: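 Soybean phosphatidylcholine liposomes were oxidised with an Fe²⁺/Fe³⁺ mixture to start peroxidation, with test agent present, and oxidation products were then analysed. A reference cyclic nitrone was run as an internal standard in each experiment. Runs were rejected if its value deviated by more than 15% from its established value.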

[2] = lipophilicity of the compound.; type: physicochemical; conditions: reversed-phase HPLC
Procedure, shortened: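 Lipophilicity was measured by reversed-phase HPLC as log k′_w. Samples at 0.5 mg/mL in MeOH were run on a C18 column (15 cm × 4.6 mm, 5 µm). Elution used 32–62% MeOH in pH 7.4 phosphate buffer, at three MeOH levels per compound.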

SMILES	IC50 [1] [µM]	Log K'W [2]
CC1(C)Cc2ccoc2C=[N+]1[O-]	1070	1.16
COc1cccc2c1C=[N+]([O-])C2(C)C	1090	1.98
COc1ccc2c(c1)C(C)(C)[N+]([O-])=C2	910	1.75
Cc1cc2c(c(C)c1O)CC(C)(C)[N+]([O-])=C2	66	1.82
[O-][N+]1=Cc2ccccc2CCC12CCCCC2	730	2.99
[O-][N+]1=Cc2ccccc2CCC12CCOCC2	310	1.98
CC1(C)c2cc(O)ccc2C=[N+]1[O-]	810	0.68
CC1(C)Cc2c(ccc3ccccc23)C=[N+]1[O-]	100	2.67
CC1(C)Cc2ccsc2C=[N+]1[O-]	1720	1.47
CC1(C)Cc2sccc2C=[N+]1[O-]	1590	1.57
CC1(C)Cc2ccc3ccccc3c2C=[N+]1[O-]	69	2.69
CC1(C)Cc2ccccc2C=[N+]1[O-]	1670	1.9
[O-][N+]1=Cc2ccccc2CC12CCOCC2	1240	1.65
Cc1cc2c(c(C)c1O)CCC(C)(C)[N+]([O-])=C2	22	2.29
CC(C)(C)/[N+]([O-])=C/c1ccccc1	14300	–
CC1(C)c2ccccc2C=[N+]1[O-]	1360	1.61
